Consider four compounds from ChEMBL document CHEMBL1155849, “Cadinane sesquiterpenes from the leaves of Eupatorium adenophorum” (J Nat Prod, 2008).

Holding throughout (assay type): functional, cell-based
One assay deals with HCT-8. Kind of assay: Cytotoxicity against human HCT8 cells by MTT assay. The gist of the method:
(§1)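 Cell proliferation was read out by MTT. The lines were HCT-8 (colon), Bel-7402 (hepatoma) and A2780 (ovarian), all of human origin. Values are reported as IC50.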
Background: Formazan colour is commonly taken as a measure of viable cells.

The next assay relates to A2780. Kind of assay: Cytotoxicity against human A2780 cells by MTT assay. The gist of the method: as §1
Another assay has as its system Bel-7402. Kind of assay: Cytotoxicity against human Bel7402 cells by MTT assay. The gist of the method: as §1

Structures are written as SMILES.

For orientation: IC50 means the concentration at which inhibition is half-maximal. In the case of `CC1=C[C@H]2[C@@H](CC1)[C@H](C)C[C@H](O)[C@@]2(O)C(C)C`, the IC50 with HCT-8 was 2 µM; in the assay with A2780, 1.7 µM; with Bel-7402, 1.7 µM.

Take `CC1=C[C@@H]2C3=C(C)COO[C@@]3(O)C[C@@H](C)[C@@H]2CC1=O`: the IC50 in the assay on HCT-8, in the assay with A2780 and with Bel-7402 was more than 5 µM each time.

Take `CC1=C[C@@H]2C3=C(C)C(=O)O[C@H]3C[C@@H](C)[C@@H]2CC1=O`: the IC50 in the assay on HCT-8, in the assay with A2780 and in the assay with Bel-7402 was more than 5 µM throughout.

As to `CC1=C[C@@H]2C3=C(C)C(=O)O[C@]3([C@@]34C[C@@H](C)[C@@H]5CC(=O)C(C)=C[C@@H]5C3=C(C)C(=O)O4)C[C@@H](C)[C@@H]2CC1=O`, the IC50 in the assay with HCT-8, in the assay on A2780 and with Bel-7402 was more than 5 µM throughout.
